According to ChEMBL document CHEMBL1153478, “Discovery of imidazo[1,2-a]pyridines as potent MCH1R antagonists” (Bioorg Med Chem Lett, 2009):

How the values were obtained:
[1] = target: T1, Melanin-concentrating hormone receptor 1 (Homo sapiens, UniProt Q99705); test: Displacement of [125I]MCH from human MCH1 receptor
Summary of the method: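 Competition binding on membranes from CHO cells expressing human MCH1R, with [125I]-MCH as radioligand displaced by test compounds; IC50 reported as the mean of 2 experiments.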

[2] = Plasma concentration in Sprague-Dawley rat at 10 mg/kg, po after 2 hrs; type: ADME, organism-based; set-up: dose 10 mg/kg, route oral
Summary of the method: (§1)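 Single oral dose of 10 mg/kg given to SD rats. Plasma (µM) and brain (nmol/g) levels were measured 2 h after dosing. Values are means of 3 experiments.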

[3] = target: T1, Melanin-concentrating hormone receptor 1; test: Antagonist activity at human MCH1 receptor expressed in CHO cells assessed as inhibition of MCH-induced intracellular calcium level by FLIPR assay; type: functional, cell-based
[4] = test system: Brain; test: Drug level in Sprague-Dawley rat brain at 10 mg/kg, po after 2 hrs; type: ADME, organism-based; set-up: dose 10 mg/kg, route oral; settings: in vivo; summary of the method: as §1

T1 sequence (Q99705 whole entry): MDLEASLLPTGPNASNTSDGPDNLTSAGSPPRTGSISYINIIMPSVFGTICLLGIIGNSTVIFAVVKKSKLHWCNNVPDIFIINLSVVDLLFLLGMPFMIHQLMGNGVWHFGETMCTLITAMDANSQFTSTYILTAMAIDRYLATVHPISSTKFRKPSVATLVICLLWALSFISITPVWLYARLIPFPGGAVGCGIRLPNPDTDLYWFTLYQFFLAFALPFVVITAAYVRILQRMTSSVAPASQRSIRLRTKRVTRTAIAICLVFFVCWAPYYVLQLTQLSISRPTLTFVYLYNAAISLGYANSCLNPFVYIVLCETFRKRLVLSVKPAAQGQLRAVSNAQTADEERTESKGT

Row | Compound | IC50 [1] | concentration at 2 h [2] | IC50 [3] | Drug uptake [4]
1 | O=C(Nc1ccc2nc(CO)cn2c1)c1ccc(-c2ccc(C(F)(F)F)cc2)cc1 | 130 nM | – | – | –
2 | O=C(Nc1ccc2nccn2c1)c1ccc(-c2ccc(C(F)(F)F)cc2)cc1 | 300 nM | – | – | –
3 | CCOC(=O)c1cn2cc(NC(=O)c3ccc(-c4ccc(C(F)(F)F)cc4)cc3)ccc2n1 | > 1000 nM | – | – | –
4 | CN(C)Cc1cn2cc(NC(=O)c3ccc(-c4ccc(C(F)(F)F)cc4)cc3)ccc2n1 | 83 nM | – | – | –
5 | Cc1c(C2CC2)nc2ccc(NC(=O)c3ccc(-c4ccc(F)nc4)cc3)cn12 | 4.4 nM | 5 µM | 20 nM | 2.5 nmol/g
6 | Cc1c(C2CC2)nc2ccc(NC(=O)c3ccc(-c4ccc(F)cc4)cn3)cn12 | – | – | 59 nM | –
7 | CC(O)c1c(C2CC2)nc2ccc(NC(=O)c3ccc(-c4ccc(C(F)(F)F)cc4)cc3)cn12 (stereo not given) | 330 nM | – | – | –
8 | CC(C)(O)c1cn2cc(NC(=O)c3ccc(-c4ccc(C(F)(F)F)cc4)cc3)ccc2n1 | 17 nM | – | – | –
9 | Cc1c(C2CC2)nc2ccc(NC(=O)c3ccc(-c4ccc(F)cn4)cc3)cn12 | 5.4 nM | – | 90 nM | –
10 | Cc1c(C2CC2)nc2ccc(NC(=O)c3ccc(-c4cnc(C(F)(F)F)nc4)cc3)cn12 | 160 nM | – | – | –
11 | Cc1c(C2CC2)nc2ccc(NC(=O)c3ccc(-c4ccc(F)nc4)cn3)cn12 | 44 nM | – | 121 nM | –
12 | CC(=O)c1c(C2CC2)nc2ccc(NC(=O)c3ccc(-c4ccc(C(F)(F)F)cc4)cc3)cn12 | 320 nM | – | – | –
13 | CC(=O)N(C)Cc1cn2cc(NC(=O)c3ccc(-c4ccc(C(F)(F)F)cc4)cc3)ccc2n1 | 35 nM | – | – | –
14 | O=C(Nc1ccc2nc(C3CC3)c(C3CC3)n2c1)c1ccc(-c2ccc(C(F)(F)F)cc2)cc1 | 260 nM | – | – | –
15 | CCc1c(C2CC2)nc2ccc(NC(=O)c3ccc(-c4ccc(C(F)(F)F)cc4)cc3)cn12 | 20 nM | – | – | –
16 | Cc1c(C2CC2)nc2ccc(NC(=O)c3ccc(-c4ccc(Cl)cn4)cc3)cn12 | 2.2 nM | – | 100 nM | –
17 | Cc1ccc(-c2ccc(C(=O)Nc3ccc4nc(C5CC5)c(C)n4c3)cc2)nc1 | 4.8 nM | – | 85 nM | –
18 | Cc1c(C2CC2)nc2ccc(NC(=O)c3ccc(-c4ccc(C(F)(F)F)cc4)cc3)cn12 | 4.8 nM | – | – | –
19 | Cc1c(C2CC2)nc2ccc(NC(=O)c3ncc(-c4ccc(F)nc4)cn3)cn12 | 102 nM | – | 164 nM | –

Row | Compound | IC50 [1] | concentration at 2 h [2] | IC50 [3] | Drug uptake [4]
20 | Cc1c(C2CC2)nc2ccc(NC(=O)c3ccc(-c4ccc(S(C)(=O)=O)cn4)cc3)cn12 | 48 nM | – | 94 nM | –
21 | CC(C)c1cn2cc(NC(=O)c3ccc(-c4ccc(C(F)(F)F)cc4)cc3)ccc2n1 | 5.4 nM | – | – | –
22 | Cc1c(C2CC2)nc2ccc(NC(=O)c3ncc(-c4ccc(F)cc4)cn3)cn12 | 6.8 nM | – | 29 nM | –
23 | Cc1c(C2CC2)nc2ccc(NC(=O)c3cnc(-c4ccc(F)cc4)cn3)cn12 | 2.5 nM | – | 70 nM | –
24 | Cc1c(C2CC2)nc2ccc(NC(=O)c3ccc(-c4ccc(C(F)(F)F)nc4)cc3)cn12 | 4 nM | – | 109 nM | –
25 | O=C(Nc1ccc2nc(C3CC3)cn2c1)c1ccc(-c2ccc(C(F)(F)F)cn2)cc1 | 8.2 nM | – | – | –
26 | O=C(Nc1ccc2nc(C3CC3)c(CO)n2c1)c1ccc(-c2ccc(C(F)(F)F)cc2)cc1 | 11 nM | – | – | –
27 | CC(O)c1cn2cc(NC(=O)c3ccc(-c4ccc(C(F)(F)F)cc4)cc3)ccc2n1 (stereo not given) | 30 nM | – | – | –
28 | O=C(Nc1ccc2nc(C3CC3)cn2c1)c1ccc(-c2ccc(C(F)(F)F)cc2)cc1 | 5.6 nM | – | – | –
29 | CCCc1cn2cc(NC(=O)c3ccc(-c4ccc(C(F)(F)F)cc4)cc3)ccc2n1 | 11 nM | – | – | –
30 | CC(C)(C)c1cn2cc(NC(=O)c3ccc(-c4ccc(C(F)(F)F)cc4)cc3)ccc2n1 | 7.1 nM | – | – | –
31 | Cc1c(C2CC2)nc2ccc(NC(=O)c3ccc(-c4ccccn4)cc3)cn12 | – | – | 26 nM | –
32 | Cc1c(C2CC2)nc2ccc(NC(=O)c3ccc(-c4ccc(F)nc4)nc3)cn12 | 61 nM | – | 217 nM | –
33 | Cc1c(C2CC2)nc2ccc(NC(=O)c3ccc(-c4ccc(F)cc4)nc3)cn12 | 4 nM | – | 94 nM | –
34 | Cc1c(C2CC2)nc2ccc(NC(=O)c3ccc(-c4ccc(C(F)(F)F)cn4)cc3)cn12 | 3.5 nM | 1.4 µM | 1000 nM | 1.6 nmol/g
35 | Cc1cn2cc(NC(=O)c3ccc(-c4ccc(C(F)(F)F)cc4)cc3)ccc2n1 | 4.6 nM | – | – | –
36 | O=C(Nc1ccc2nc(C3CC3)cn2c1)c1ccc(-c2ccccn2)cc1 | 140 nM | – | – | –
37 | COc1ccc(-c2ccc(C(=O)Nc3ccc4nc(C5CC5)c(C)n4c3)cc2)nc1 | 6 nM | – | 122 nM | –
